From ChEMBL document CHEMBL4265924, “Inhibitor for FcεRI expression on mast cell from Verbasucum thapsus L” (2018) come the findings set out here.

Active and inactive are the calls of the source. The rule behind the calls is not given here.

The test system of assay [1] is HMC1. As to the kind of experiment: Inhibition of FCepsilonRI expression in human HMC1 cells at 30 to 100 uM after 72 hrs by flow cytometric analysis. The format is functional, cell-based. The gist of the method:
(§1)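 HMC-1 human mast cells exposed to test sample for 72 h, then harvested and stained with anti-FcεRI α-chain antibody plus FITC-labelled secondary antibody; surface FcεRI read as FITC fluorescence by flow cytometry. Mean ± SD of triplicate experiments.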

The test system of assay [2] is HMC1. Put plainly: Inhibition of FCepsilonRI expression in human HMC1 cells at 30 uM after 72 hrs by flow cytometric analysis. The format is functional. The settings on record: for inhibition (INH): in the assay text read “30 ug/mL” for “30 uM”. The gist of the method:
as §1
For orientation: In flow cytometry, cells or beads pass a laser one at a time.

The subject of assay [3] is HMC1. As to the kind of experiment: Inhibition of FCepsilonRIgamma subunit mRNA expression in human HMC1 cells at 50 to 100 uM after 36 hrs by RT-PCR analysis. The format is functional, cell-based. The gist of the method: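 After 36 h culture of HMC-1 cells with compound, total RNA extracted; mRNA of each FcεRI subunit measured by RT-PCR with ethidium bromide staining of products, normalized to g3pdh and compared with vehicle. Mean ± SD, triplicate experiments.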

The test system of assay [4] is HMC1. Put plainly: Inhibition of FCepsilonRIbeta subunit mRNA expression in human HMC1 cells at 50 to 100 uM after 36 hrs by RT-PCR analysis.

As usually defined, the inhibition is the relative decrease from the control value, in per cent. Consider `COc1cc2ccc(=O)oc2c(O)c1OCC(O)C(C)(C)O` (stereo unspecified), for which, in assay [1], the inhibition result is “inactive”. With `COc1cc2ccc(=O)oc2c(OC)c1OCC(O)C(C)C` (stereo unspecified), in assay [1], the inhibition result is “Active”. On the same count and under the same terms, with `COc1cc2ccc(=O)oc2c(OC)c1OCC1OC1(C)C` (stereo unspecified) the entry was “Active”. Still for that read-out and setting: with `COc1cc2ccc(=O)oc2c(OC)c1OCCC(C)(C)O` the entry was “Active”. Same read-out and setting: the value for `COc1cc2ccc(=O)oc2c(OC)c1OCCC(C)C` was “Active”. On to `COc1cc2ccc(=O)oc2c(OC)c1OCC(O)C(C)(C)O` (racemic) [listing 1 of 2 here], for which the “inhibition (INH)” value in assay [2] came out at 49%. For `COc1c(OCC(O)C(C)(C)O)c(O)cc2ccc(=O)oc12` (racemic), the inhibition entry in assay [1] was “inactive”. Consider `COc1cc2ccc(=O)oc2c(OC)c1OCC(O)C(C)(C)O` (racemic) [listing 2 of 2 here], for which, in assay [3], the inhibition entry is “inactive”. Moreover, in assay [4], the inhibition result is “Active”. In the case of `COc1cc2ccc(=O)oc2c(OC)c1OCC(O)C(C)(C)O` (single isomer, unassigned; enantiomer 1), in assay [2], the “inhibition (INH)” value is 45.1%. In assay [2] (Homo sapiens, HMC1, 72 h), `COc1cc2ccc(=O)oc2c(OC)c1OCC(O)C(C)(C)O` (stereo in doubt) returned an inhibition at 30 µM of 44.3%.
